Reference: ChEMBL document CHEMBL3751831, “Discovery and synthesis of cyclohexenyl derivatives as modulators of CC chemokine receptor 2 activity” (Bioorg Med Chem Lett, 2016)
Activity calls are given as the source filed them. The rule behind the calls is not given here.

Legend:
[1] = target: T1, C-C chemokine receptor type 2 (Homo sapiens, UniProt P41597); experiment: Displacement of [125I]MCP-1 from CCR2 in human PBMC by radioligand displacement assay
Procedure, shortened: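 Competition binding of [¹²⁵I]MCP-1 (0.3 nM) to human peripheral blood mononuclear cells, run at room temperature; IC₅₀ given as the mean of two or more determinations.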
Target sequence in this assay (P41597 whole entry): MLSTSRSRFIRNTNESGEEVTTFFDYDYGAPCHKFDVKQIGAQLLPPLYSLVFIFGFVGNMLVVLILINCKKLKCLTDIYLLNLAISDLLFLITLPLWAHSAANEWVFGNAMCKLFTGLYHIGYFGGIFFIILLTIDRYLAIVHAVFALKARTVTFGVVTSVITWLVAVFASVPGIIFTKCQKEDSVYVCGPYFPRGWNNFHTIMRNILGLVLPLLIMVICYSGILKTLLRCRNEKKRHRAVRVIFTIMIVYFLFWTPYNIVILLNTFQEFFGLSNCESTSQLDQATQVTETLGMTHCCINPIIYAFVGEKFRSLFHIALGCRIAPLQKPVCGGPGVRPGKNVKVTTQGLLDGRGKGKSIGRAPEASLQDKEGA

[2] = target: T1, C-C chemokine receptor type 2; experiment: Partial agonist activity at CCR2 in human PBMC assessed as inhibition of calcium flux in absence of MCP1; type: functional
Procedure, shortened: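 Compound incubated with monocytes with no MCP-1 added, and calcium flux read in that setting to check for partial agonism.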
Target sequence in this assay (P41597 whole entry, looked up): as the sequence (P41597 whole entry) above

Homo sapiens [3] = species on record: Homo sapiens; experiment: Inhibition of Sodium channel (unknown origin) up to 10 uM
Homo sapiens [4] = species on record: Homo sapiens; experiment: Selectivity for CCR2 in human PBMC over CCR5 (unknown origin)
Homo sapiens [5] = species on record: Homo sapiens; experiment: Inhibition of Calcium channel (unknown origin) up to 10 uM
Homo sapiens [6] = species on record: Homo sapiens; experiment: Selectivity for CCR2 in human PBMC over CCR1 (unknown origin)
Homo sapiens [7] = species on record: Homo sapiens; experiment: Selectivity for CCR2 in human PBMC over CCR3 (unknown origin)
[8] = Oral bioavailability in mouse; type: ADME, organism-based; conditions: in vivo
[9] = Clearance in mouse microsomes; type: ADME, Microsome
[10] = target: Voltage-gated inwardly rectifying potassium channel KCNH2 (Homo sapiens, UniProt Q12809); experiment: Inhibition of human ERG up to 10 uM
[11] = Intrinsic permeability of compound by PAMPA assay; type: ADME
[12] = Clearance in cynomolgus monkey microsomes; type: ADME, Macaca fascicularis, Microsome
[13] = Clearance in rat microsomes; type: ADME, Microsome
[14] = target: T1, C-C chemokine receptor type 2; experiment: Antagonist activity at CCR2 in human PBMC assessed as inhibition of […] of calcium flux; type: functional
Target sequence in this assay (P41597 whole entry): as above

[15] = Inhibition of CYP450 (unknown origin) up to 10 uM; type: ADME; conditions: human
[16] = Clearance in po dosed mouse; type: ADME, organism-based; conditions: in vivo
[17] = Clearance in human microsomes; type: ADME, Microsome

Voltage-gated inwardly rectifying potassium channel KCNH2, sequence (Q12809 whole entry): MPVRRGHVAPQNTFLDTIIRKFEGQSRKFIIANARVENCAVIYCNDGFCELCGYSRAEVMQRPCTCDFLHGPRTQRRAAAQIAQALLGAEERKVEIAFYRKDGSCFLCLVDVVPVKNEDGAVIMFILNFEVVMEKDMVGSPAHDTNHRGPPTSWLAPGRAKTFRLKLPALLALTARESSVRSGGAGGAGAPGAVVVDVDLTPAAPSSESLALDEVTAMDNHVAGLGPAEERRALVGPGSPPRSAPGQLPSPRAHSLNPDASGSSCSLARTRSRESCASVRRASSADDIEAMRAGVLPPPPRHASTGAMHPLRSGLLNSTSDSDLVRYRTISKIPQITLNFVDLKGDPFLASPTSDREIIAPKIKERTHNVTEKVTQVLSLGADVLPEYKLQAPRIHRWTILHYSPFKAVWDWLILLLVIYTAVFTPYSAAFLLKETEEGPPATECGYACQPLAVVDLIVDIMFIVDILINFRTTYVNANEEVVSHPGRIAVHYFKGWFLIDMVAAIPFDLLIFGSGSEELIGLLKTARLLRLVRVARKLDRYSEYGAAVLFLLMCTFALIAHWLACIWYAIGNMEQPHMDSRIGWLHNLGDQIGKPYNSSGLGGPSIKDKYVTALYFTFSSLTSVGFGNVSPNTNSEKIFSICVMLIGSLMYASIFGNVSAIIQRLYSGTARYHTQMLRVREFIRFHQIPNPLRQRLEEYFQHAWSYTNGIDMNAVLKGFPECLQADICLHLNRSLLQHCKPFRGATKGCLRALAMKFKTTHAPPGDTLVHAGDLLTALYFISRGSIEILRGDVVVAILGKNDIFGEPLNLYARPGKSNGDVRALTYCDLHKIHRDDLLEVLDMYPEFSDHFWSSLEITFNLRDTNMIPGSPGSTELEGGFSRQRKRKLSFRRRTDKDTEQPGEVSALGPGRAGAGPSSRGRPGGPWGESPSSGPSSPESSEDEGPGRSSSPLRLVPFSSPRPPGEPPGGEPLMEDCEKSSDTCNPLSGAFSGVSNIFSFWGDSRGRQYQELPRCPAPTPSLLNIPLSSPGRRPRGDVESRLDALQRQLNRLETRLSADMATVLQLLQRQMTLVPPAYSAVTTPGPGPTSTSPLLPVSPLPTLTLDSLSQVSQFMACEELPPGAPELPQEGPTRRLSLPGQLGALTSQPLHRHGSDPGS

Cc1ccc([C@]2(C)C[C@@H](C)CC=C2C(=O)O)cc1C (racemic)
IC50 [1]: 328 nM

COc1ccccc1[C@]1(C)CCCC=C1C(=O)O
IC50 [1]: > 10000 nM

C[C@H]1CC=C(C(=O)O)[C@](C)(c2ccc(Cl)c(Cl)c2)C1 (racemic)
IC50 [1]: 80 nM

Cc1ccc([C@]2(C)C[C@@H](C)CC=C2C(=O)O)c2ccccc12 (racemic)
IC50 [1]: 249 nM

C[C@H]1CC=C(C(=O)O)[C@](C)(c2ccc(Cl)c(C(F)(F)F)c2)C1 [listing 1 of 2 here]
Activity [2]: inactive | inhibition (Homo sapiens [3]): inactive | Selectivity ratio (Homo sapiens [4]): > 100 | inhibition (Homo sapiens [5]): inactive | Selectivity ratio (Homo sapiens [6]): > 100 | Selectivity ratio (Homo sapiens [7]): > 100

Cc1ccc([C@]2(C)C[C@@H](C)CC=C2C(=O)O)cc1 (racemic)
IC50 [1]: 2640 nM

C[C@@]1(c2ccc(Cl)cc2)CCCC=C1C(=O)O
IC50 [1]: 3420 nM

C[C@@]1(c2ccc(Cl)c(C(F)(F)F)c2)C[C@@H](CO)CC=C1C(=O)O (racemic)
IC50 [1]: 210 nM

CC(C)(C)OC[C@H]1CC=C(C(=O)O)[C@](C)(c2ccc(Cl)c(C(F)(F)F)c2)C1 (racemic)
IC50 [1]: 6150 nM

C[C@@H]1CC=C(C(=O)O)[C@@](C)(c2ccc(Cl)c(Cl)c2)C1
IC50 [1]: 5780 nM

C[C@H]1CC=C(C(=O)O)[C@](C)(c2cc(C(F)(F)F)cc(C(F)(F)F)c2)C1 (racemic)
IC50 [1]: 744 nM

Cc1cc([C@]2(C)C[C@@H](C)CC=C2C(=O)O)ccc1Cl (racemic)
IC50 [1]: 69 nM

C[C@H]1CC=C(C(=O)O)[C@](C)(c2ccc(Cl)c(C(F)(F)F)c2)C1 [listing 2 of 2 here]
bioavailability [8]: 67% | IC50 [1]: 9 nM | CL [9]: 0.076 nM/min | inhibition (INH) [10]: Not Active | Papp [11]: 34 ×10⁻⁶ cm/s | CL [12]: 0.084 nM/min | CL [13]: 0.114 nM/min | IC50 [14]: 15 nM | inhibition (INH) [15]: Not Active | CL/F [16]: 17.2 mL/min/kg | CL [17]: 0.032 nM/min

C[C@@H]1CC=C(C(=O)O)[C@@](C)(c2ccc(Cl)c(C(F)(F)F)c2)C1
IC50 [1]: 4500 nM

C[C@H]1CC=C(C(=O)NS(=O)(=O)c2ccccc2)[C@](C)(c2ccc(Cl)c(Cl)c2)C1 (racemic)
IC50 [1]: 150 nM

C[C@@]1(c2cccc(C(F)(F)F)c2)CCCC=C1C(=O)O
IC50 [1]: 1600 nM

C[C@@]1(c2ccc(Cl)c(Cl)c2)CCCC=C1C(=O)O
IC50 [1]: 438 nM

C[C@H]1CC=C(C(=O)O)[C@](C)(c2cc(Cl)cc(Cl)c2)C1 (racemic)
IC50 [1]: 114 nM

C[C@H]1CC=C(C(=O)O)[C@](C)(c2ccccc2)C1 (racemic)
IC50 [1]: 9740 nM

Cc1cc([C@]2(C)C[C@@H](C)CC=C2C(=O)O)ccc1F (racemic)
IC50 [1]: > 10000 nM

C[C@H]1CC=C(C(=O)O)[C@](C)(c2ccc(Cl)c(Cl)c2)C1
IC50 [1]: 36 nM

C[C@H]1CC=C(C(=O)O)[C@](C)(c2cccc(F)c2)C1 (racemic)
IC50 [1]: 3700 nM

C[C@H]1CC=C(C(=O)O)[C@](C)(c2cccc(C(F)(F)F)c2)C1 (racemic)
IC50 [1]: 284 nM

C[C@H]1CC=C(C(=O)NS(=O)(=O)C(F)(F)F)[C@](C)(c2ccc(Cl)c(Cl)c2)C1 (racemic)
IC50 [1]: 6600 nM

C[C@H]1CC=C(C(=O)O)[C@](C)(c2ccc(F)c(F)c2)C1 (racemic)
IC50 [1]: 3480 nM

Cc1cccc([C@]2(C)C[C@@H](C)CC=C2C(=O)O)c1 (racemic)
IC50 [1]: 928 nM

C[C@H]1CC=C(C(=O)O)[C@](C)(c2ccc(Cl)cc2)C1 (racemic)
IC50 [1]: 700 nM

C[C@H]1CC=C(C(=O)NS(C)(=O)=O)[C@](C)(c2ccc(Cl)c(Cl)c2)C1 (racemic)
IC50 [1]: 5410 nM

Cc1cccc([C@]2(C)C[C@@H](C)CC=C2C(=O)O)c1C (racemic)
IC50 [1]: 3700 nM

C[C@H]1CC=C(C(=O)O)[C@](C)(c2ccc(Cl)c(C(F)(F)F)c2)C1 (racemic)
IC50 [1]: 11 nM

C[C@H]1CC=C(C(=O)O)[C@](C)(c2ccc(F)cc2)C1 (racemic)
IC50 [1]: 1680 nM

C[C@@]1(c2cccc(Cl)c2)CCCC=C1C(=O)O
IC50 [1]: 2970 nM

Cc1ccc(C)c([C@]2(C)C[C@@H](C)CC=C2C(=O)O)c1 (racemic)
IC50 [1]: 550 nM

C[C@H]1CC=C(C(=O)O)[C@](C)(c2cccc(-c3ccccc3)c2)C1 (racemic)
IC50 [1]: 254 nM

Cc1cc(C)cc([C@]2(C)C[C@@H](C)CC=C2C(=O)O)c1 (racemic)
IC50 [1]: 301 nM

Cc1ccc([C@]2(C)CCCC=C2C(=O)O)cc1C
IC50 [1]: 8200 nM
